Published values collected from several papers.
Each line is one published result; the experiments were not run side by side.
CA12: Carbonic anhydrase 12 (CA12, Homo sapiens, UniProt O43570)
SLC6A3: Sodium-dependent dopamine transporter (SLC6A3, Homo sapiens, UniProt Q01959)
DRD3: D(3) dopamine receptor (DRD3, Homo sapiens, UniProt P35462)

Compound | target | observed | action | method | quantity | value
O=C(Oc1ccc(Cl)cc1)c1ccc(=O)oc1 | CA12 | enzyme activity | inhibitor | stopped-flow | Ki | 76.3 µM
CCOC(=O)[C@@]12C[C@@H]1[C@@H](n1ccc3c(NCCCCc4ccccc4)nc(C#Cc4ccccc4)nc31)[C@H](O)[C@@H]2O | SLC6A3 | ligand displacement |  | radioligand | Ki | 8 µM
Cc1[nH]c(C)c(S(=O)(=O)Nc2ccc(C(=O)C(F)(F)F)c(Cl)c2)c1C(=O)N1CCC(F)(F)C1 | DRD3 | G protein activation | antagonist | BRET | IC50 | 14.3 µM
O=C(OCc1cn(-c2ccc([N+](=O)[O-])cc2)nn1)c1ccc(=O)oc1 | CA12 | enzyme activity | inhibitor | stopped-flow | Ki | 62.8 µM
Cc1[nH]c(C)c(S(=O)(=O)Nc2ccc([N+](=O)[O-])c(Cl)c2)c1C(=O)N1CCC(F)(F)C1 | DRD3 | β-arrestin recruitment | antagonist |  | IC50 | 40 µM
O=C(OCc1cn(-c2ccccc2)nn1)c1ccc(=O)oc1 | CA12 | enzyme activity | inhibitor | stopped-flow | Ki | 55.8 µM
Cc1ccc(NS(=O)(=O)c2c(C)[nH]c(C)c2C(=O)N2CCC2)cc1Cl | DRD3 | β-arrestin recruitment | antagonist |  | IC50 | 35 µM
Cc1ccc(-n2cc(CNC(=O)c3ccc(=O)oc3)nn2)cc1 | CA12 | enzyme activity | inhibitor | stopped-flow | Ki | 57.8 µM
N#CC[C@@]12C[C@@H]1[C@@H](n1cnc3c(NC4CC4)nc(C#Cc4ccc(Cl)s4)nc31)[C@H](O)[C@@H]2O | SLC6A3 | ligand displacement |  | radioligand | EC50 | 0.2 µM
CC(C)(Sc1ccc(CCN(CCCCC2CCCCC2)C(=O)NC2CCCCC2)cc1)C(=O)O | Triggering receptor expressed on myeloid cells 2 (Homo sapiens, UniProt Q9NZC2) | binding |  | SPR | Kd | 86.2 µM
CCN(C)C(=O)c1c(C)[nH]c(C)c1S(=O)(=O)Nc1ccc(C(F)(F)F)c(Cl)c1 | DRD3 | G protein activation | antagonist | BRET | IC50 | 13 µM
CNC(=O)[C@@]12C[C@@H]1[C@@H](n1cnc3c(NCc4cccc(Cl)c4)nc(C#Cc4ccc(Cl)s4)nc31)[C@H](O)[C@@H]2O | SLC6A3 | ligand displacement |  | radioligand | Ki | 1.6 µM
O=C(NCc1cn(-c2ccc(Cl)cc2)nn1)c1ccc(=O)oc1 | CA12 | enzyme activity | inhibitor | stopped-flow | Ki | 61.2 µM
OCc1ccccc1O[C@@H]1O[C@H](CO)[C@@H](O)[C@H](O)[C@H]1O | Taste receptor type 2 member 16 (TAS2R16, Homo sapiens, UniProt Q9NYV7) | inositol phosphate | agonist | TR-FRET | EC50 | 13000 µM
COc1ccc(OC(=O)c2ccc(=O)oc2)cc1 | CA12 | enzyme activity | inhibitor | stopped-flow | Ki | 1.65 µM
CCOC(=O)[C@@]12C[C@@H]1[C@@H](n1cnc3c(Nc4ccccc4)nc(C#Cc4ccc(Cl)s4)nc31)[C@H](O)[C@@H]2O | SLC6A3 | ligand displacement |  | radioligand | Ki | 1.4 µM
Cc1c(Cl)c(=O)oc2cc(OCCCCSC#N)ccc12 | CA12 | enzyme activity | inhibitor | stopped-flow | Ki | 0.0591 µM
Cc1ccc(-n2cc(COC(=O)c3ccc(=O)oc3)nn2)cc1 | CA12 | enzyme activity | inhibitor | stopped-flow | Ki | 62.6 µM
CCOC(=O)[C@@]12C[C@@H]1[C@@H](n1cnc3c(NCCO)nc(C#Cc4ccc(Cl)s4)nc31)[C@H](O)[C@@H]2O | SLC6A3 | ligand displacement |  | radioligand | EC50 | 0.97 µM
Cc1[nH]c(C)c(S(=O)(=O)Nc2ccc(C(F)(F)F)c(Cl)c2)c1C(=O)N1CCN(C(=O)OC(C)(C)C)CC1 | DRD3 | G protein activation | antagonist | BRET | IC50 | 29 µM
CNC(=O)[C@@]12C[C@@H]1[C@@H](n1cnc3c(Nc4ccccc4)nc(C#Cc4ccc(Cl)s4)nc31)[C@H](O)[C@@H]2O | SLC6A3 | ligand displacement |  | radioligand | Ki | 1.6 µM
Cc1[nH]cc(S(=O)(=O)Nc2ccc(C(F)(F)F)c(Cl)c2)c1C(=O)N(C)C | DRD3 | G protein activation | antagonist | BRET | IC50 | 6.3 µM
CCOC(=O)[C@@]12C[C@@H]1[C@@H](n1cnc3c(NCCCCCc4ccccc4)nc(C#Cc4ccc(Cl)s4)nc31)[C@H](O)[C@@H]2O | SLC6A3 | ligand displacement |  | radioligand | Ki | 3.1 µM
Cc1[nH]c(C)c(S(=O)(=O)Nc2cc(Cl)cc(Cl)c2Cl)c1C(=O)N1CCC(F)(F)C1 | DRD3 | G protein activation | antagonist | BRET | IC50 | 14.8 µM
O=C(Oc1ccc(Br)cc1)c1ccc(=O)oc1 | CA12 | enzyme activity | inhibitor | stopped-flow | Ki | 0.91 µM
CCOC(=O)[C@@]12C[C@@H]1[C@@H](n1ccc3c(NCCCCCc4ccccc4)nc(C#Cc4ccccc4)nc31)[C@H](O)[C@@H]2O | SLC6A3 | ligand displacement |  | radioligand | Ki | 1.9 µM
Cc1[nH]c(C)c(S(=O)(=O)Nc2ccc(C(F)(F)F)c(Cl)c2)c1C(=O)N1CC[C@@H](F)C1 | DRD3 | G protein activation | antagonist | BRET | IC50 | 1 µM
